ChEMBL document CHEMBL3045078, “Insecticidal effect and chemical composition of the volatile oil from Bergenia ligulata” (2011)
The source made the active and inactive calls. The calls are words filed in the database; no cut-off is given here.

Columns and labels:
Drosophila melanogaster [1] = experiment: Adulticidal activity against adult Drosophila melanogaster (males/females 1:1 ratio) assessed as mortality measured after 3 hr; format: functional
Method in brief: (§1)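 Topical dose applied to the abdomen of ice-immobilised adults, 5–7 days old, in 0.5 μL acetone. Controls received acetone only. Flies were held at 25 °C, RH >60%, on a 12 h light/dark cycle. Thirty flies per dose, three replicates. Survival was recorded 3 h after treatment. Mortality means inability to move, with recovery checked.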

Drosophila melanogaster [2] = experiment: Adulticidal activity against adult Drosophila melanogaster (males/females 1:1 ratio) assessed as mortality at 1 ng/adult measured after 3 hr; format: functional, organism-based
Drosophila melanogaster [3] = experiment: Adulticidal activity against adult Drosophila melanogaster (males/females 1:1 ratio) assessed as mortality at 2 ng/adult measured after 3 hr; format: functional, organism-based; method in brief: as §1
Drosophila melanogaster [4] = experiment: Adulticidal activity against adult Drosophila melanogaster (males/females 1:1 ratio) assessed as mortality at 20 ng/adult measured after 3 hr; format: functional, organism-based; method in brief: as §1
Drosophila melanogaster [5] = experiment: Adulticidal activity against adult Drosophila melanogaster (males/females 1:1 ratio) assessed as mortality at 0.5 ng/adult measured after 3 hr; format: functional, organism-based

Row | Structure (SMILES) | LD50 (Drosophila melanogaster [1]) [µg] | Activity (Drosophila melanogaster [2]) | Activity (Drosophila melanogaster [3]) | Activity (Drosophila melanogaster [4]) | Activity (Drosophila melanogaster [5])
1 | COc1ccc2c(c1OC)CN1CCc3cc4c(cc3[C@@H]1C2)OCO4 [CANADINE] | 2.5 | – | – | – | –
2 | C[C@@H]1CC[C@H]2[C@H](C)CC[C@@H](c3ccoc3)N2C1 [(-)-7-EPI-DEOXYNUPHARIDINE] | 0.9 | – | – | – | –
3 | C[C@H]1CC=CC(=O)O1 [(+)-(6S)-PARASORBIC ACID] | 1.44 | inactive | Active | Active | inactive
4 | C=C(C)[C@H]1Cc2c(ccc3c2O[C@@H]2COc4cc(OC)c(OC)cc4[C@@H]2C3=O)O1 [ROTENONE] | 3.68 | – | – | – | –
